Measurements: ChEMBL document CHEMBL1124255, “7-substituted 5-amino-1-cyclopropyl-6,8-difluoro-1,4-dihydro-4-oxo-3- quinolinecarboxylic acids: synthesis and biological activity of a new class of quinolone antibacterials” (J Med Chem, 1988)
In brackets after ≈: the same amount, converted by molar mass.

What was measured:
Enterobacter cloacae = experiment: Antibacterial activity against Enterobacter cloacae MA2646; assay type: functional
Escherichia coli [1] = experiment: Antibacterial activity against Escherichia coli H560; assay type: functional
Summary of the method: (§1)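 Minimum inhibitory concentration measured by standard microtitration, run as part of a panel of 11 bacterial organisms.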

Escherichia coli [2] = experiment: Antibacterial activity against Escherichia coli Vogel; assay type: functional; summary of the method: as §1
DNA gyrase = DNA gyrase (Escherichia coli, UniProt P0AES4+P0AES6); experiment: 50% inhibitory concentration against DNA-gyrase; assay type: protein-complex assay
Klebsiella pneumoniae = experiment: Antibacterial activity against Klebsiella pneumoniae MGH-2; assay type: functional; summary of the method: as §1
Escherichia coli [3] = experiment: Median protective dose against Escherichia coli, determined in acute, lethal systemic infection in female charles river CD-1 mice (po); assay type: functional; parameters: PD50: unit not given here; conditions: for ED50: Escherichia coli, po, read-out: PD50
Summary of the method: (§2)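 Female Charles River CD-1 mice (18-22 g) were challenged intraperitoneally with about 100 median lethal doses in 0.5 mL 5% hog gastric mucin. Single compound doses in a twofold rising series were given in 0.5 mL at the time of challenge: sc as aqueous solution, po by gavage in 5% gum acacia. Groups of eight mice were used per dose. PD50 was estimated from survival percentages by log probit.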

Escherichia coli [4] = experiment: Median protective dose against Escherichia coli, determined in acute, lethal systemic infection in female charles river CD-1 mice (sc); assay type: functional; conditions: read-out: PD50; summary of the method: as §2
Providencia rettgeri = experiment: Antibacterial activity against Providencia rettgeri M1771; assay type: functional; summary of the method: as §1
Pseudomonas aeruginosa = experiment: Antibacterial activity against Pseudomonas aeruginosa UI-18; assay type: functional; summary of the method: as §1
Staphylococcus aureus [5] = experiment: Antibacterial activity against Staphylococcus aureus UC76; assay type: functional; summary of the method: as §1
Staphylococcus aureus [6] = experiment: Antibacterial activity against Staphylococcus aureus H-228; assay type: functional; summary of the method: as §1
Streptococcus pneumoniae = experiment: Antibacterial activity against Streptococcus pneumoniae SV-1; assay type: functional; summary of the method: as §1
Streptococcus pyogenes = experiment: Antibacterial activity against Streptococcus pyogenes C203; assay type: functional; summary of the method: as §1
Enterococcus faecalis = experiment: Antibacterial activity against Streptococcus faecalis MGH-2; assay type: functional; summary of the method: as §1

Compound | MIC (Enterobacter cloacae) | MIC (Escherichia coli [1]) | MIC (Escherichia coli [2]) | IC50 (DNA gyrase) | MIC (Klebsiella pneumoniae) | ED50 (Escherichia coli [3]) | ED50 (Escherichia coli [4]) | MIC (Providencia rettgeri) | MIC (Pseudomonas aeruginosa) | MIC (Staphylococcus aureus [5]) | MIC (Staphylococcus aureus [6]) | MIC (Streptococcus pneumoniae) | MIC (Streptococcus pyogenes) | MIC (Enterococcus faecalis) | PD50 (Escherichia coli [3])
CCNCC1CCN(c2c(F)cc3c(=O)c(C(=O)O)cn(C4CC4)c3c2F)C1 (centres undefined) [PD-117558] | 0.2 µg/mL (≈ 0.511 µM) | 0.025 µg/mL (≈ 0.0639 µM) | 0.05 µg/mL (≈ 0.128 µM) | 3.58 µM | 0.1 µg/mL (≈ 0.255 µM) | 4.2 mg/kg | 1 mg/kg | 0.2 µg/mL (≈ 0.511 µM) | 0.4 µg/mL (≈ 1.02 µM) | 0.006 µg/mL (≈ 0.0153 µM) | 0.05 µg/mL (≈ 0.128 µM) | 0.025 µg/mL (≈ 0.0639 µM) | 0.025 µg/mL (≈ 0.0639 µM) | 0.025 µg/mL (≈ 0.0639 µM) | –
CCNCC1CCN(c2c(F)c(NC)c3c(=O)c(C(=O)O)cn(C4CC4)c3c2F)C1 (centres undefined) | 0.4 µg/mL (≈ 0.951 µM) | 0.05 µg/mL (≈ 0.119 µM) | 0.2 µg/mL (≈ 0.476 µM) | 32.8 µM | 0.4 µg/mL (≈ 0.951 µM) | 11 mg/kg | 5 mg/kg | 1.6 µg/mL (≈ 3.81 µM) | 3.1 µg/mL (≈ 7.37 µM) | 0.025 µg/mL (≈ 0.0595 µM) | 0.025 µg/mL (≈ 0.0595 µM) | 0.025 µg/mL (≈ 0.0595 µM) | 0.1 µg/mL (≈ 0.238 µM) | 0.1 µg/mL (≈ 0.238 µM) | –
CC1COc2c(N3CCN(C)CC3)c(F)cc3c(=O)c(C(=O)O)cn1c23 (centres undefined) [OFLOXACIN] | 0.1 µg/mL (≈ 0.277 µM) | 0.1 µg/mL (≈ 0.277 µM) | 0.1 µg/mL (≈ 0.277 µM) | – | 0.1 µg/mL (≈ 0.277 µM) | 2 mg/kg | 0.8 mg/kg | 0.1 µg/mL (≈ 0.277 µM) | 0.4 µg/mL (≈ 1.11 µM) | 0.1 µg/mL (≈ 0.277 µM) | 0.4 µg/mL (≈ 1.11 µM) | 0.8 µg/mL (≈ 2.21 µM) | 0.8 µg/mL (≈ 2.21 µM) | 0.8 µg/mL (≈ 2.21 µM) | –
CN1CCN(c2c(F)c(N)c3c(=O)c(C(=O)O)cn(C4CC4)c3c2F)CC1 | 0.013 µg/mL (≈ 0.0344 µM) | 0.003 µg/mL (≈ 0.00793 µM) | 0.013 µg/mL (≈ 0.0344 µM) | 7.4 µM | 0.013 µg/mL (≈ 0.0344 µM) | 2.2 mg/kg | 1.1 mg/kg | 0.05 µg/mL (≈ 0.132 µM) | 0.1 µg/mL (≈ 0.264 µM) | 0.025 µg/mL (≈ 0.0661 µM) | 0.05 µg/mL (≈ 0.132 µM) | 0.2 µg/mL (≈ 0.529 µM) | 0.4 µg/mL (≈ 1.06 µM) | 0.1 µg/mL (≈ 0.264 µM) | –
O=C(O)c1cn(C2CC2)c2c(F)c(N3CCNCC3)c(F)cc2c1=O | 0.05 µg/mL (≈ 0.143 µM) | 0.025 µg/mL (≈ 0.0716 µM) | 0.1 µg/mL (≈ 0.286 µM) | 8.02 µM | 0.05 µg/mL (≈ 0.143 µM) | – | 0.3 mg/kg | 0.1 µg/mL (≈ 0.286 µM) | 0.2 µg/mL (≈ 0.573 µM) | 0.1 µg/mL (≈ 0.286 µM) | 0.4 µg/mL (≈ 1.15 µM) | 0.8 µg/mL (≈ 2.29 µM) | 0.8 µg/mL (≈ 2.29 µM) | 0.4 µg/mL (≈ 1.15 µM) | 0.45
Nc1c(F)c(N2CCC(N)C2)c(F)c2c1c(=O)c(C(=O)O)cn2C1CC1 (centres undefined) | 0.006 µg/mL (≈ 0.0165 µM) | 0.003 µg/mL (≈ 0.00823 µM) | 0.006 µg/mL (≈ 0.0165 µM) | 7.14 µM | 0.006 µg/mL (≈ 0.0165 µM) | 1.6 mg/kg | 0.4 mg/kg | 0.025 µg/mL (≈ 0.0686 µM) | 0.05 µg/mL (≈ 0.137 µM) | 0.006 µg/mL (≈ 0.0165 µM) | 0.013 µg/mL (≈ 0.0357 µM) | 0.006 µg/mL (≈ 0.0165 µM) | 0.025 µg/mL (≈ 0.0686 µM) | 0.025 µg/mL (≈ 0.0686 µM) | –
NCC1CCN(c2c(F)c(N)c3c(=O)c(C(=O)O)cn(C4CC4)c3c2F)C1 (centres undefined) | 0.025 µg/mL (≈ 0.0661 µM) | 0.003 µg/mL (≈ 0.00793 µM) | 0.013 µg/mL (≈ 0.0344 µM) | 7.66 µM | 0.025 µg/mL (≈ 0.0661 µM) | 12 mg/kg | 0.8 mg/kg | 0.05 µg/mL (≈ 0.132 µM) | 0.1 µg/mL (≈ 0.264 µM) | 0.003 µg/mL (≈ 0.00793 µM) | 0.006 µg/mL (≈ 0.0159 µM) | 0.003 µg/mL (≈ 0.00793 µM) | 0.003 µg/mL (≈ 0.00793 µM) | 0.013 µg/mL (≈ 0.0344 µM) | –
CNCC1CCN(c2c(F)c(N)c3c(=O)c(C(=O)O)cn(C4CC4)c3c2F)C1 (centres undefined) | 0.05 µg/mL (≈ 0.127 µM) | 0.003 µg/mL (≈ 0.00765 µM) | 0.025 µg/mL (≈ 0.0637 µM) | 7.65 µM | 0.05 µg/mL (≈ 0.127 µM) | 7.5 mg/kg | 0.8 mg/kg | 0.2 µg/mL (≈ 0.51 µM) | 0.4 µg/mL (≈ 1.02 µM) | 0.006 µg/mL (≈ 0.0153 µM) | 0.013 µg/mL (≈ 0.0331 µM) | 0.003 µg/mL (≈ 0.00765 µM) | 0.003 µg/mL (≈ 0.00765 µM) | 0.025 µg/mL (≈ 0.0637 µM) | –
CCNCC1CCN(c2c(F)c(NC(C)=O)c3c(=O)c(C(=O)O)cn(C4CC4)c3c2F)C1 (centres undefined) | > 25 µg/mL | 12.5 µg/mL (≈ 27.9 µM) | > 25 µg/mL | > 223 µM | > 25 µg/mL | – | – | > 25 µg/mL | > 25 µg/mL | 3.1 µg/mL (≈ 6.91 µM) | 12.5 µg/mL (≈ 27.9 µM) | 6.3 µg/mL (≈ 14 µM) | 12.5 µg/mL (≈ 27.9 µM) | 12.5 µg/mL (≈ 27.9 µM) | –
Nc1c(F)c(N2CCNCC2)c(F)c2c1c(=O)c(C(=O)O)cn2C1CC1 | 0.013 µg/mL (≈ 0.0357 µM) | 0.003 µg/mL (≈ 0.00823 µM) | 0.013 µg/mL (≈ 0.0357 µM) | 7.68 µM | 0.025 µg/mL (≈ 0.0686 µM) | 0.8 mg/kg | 0.2 mg/kg | 0.05 µg/mL (≈ 0.137 µM) | 0.025 µg/mL (≈ 0.0686 µM) | 0.013 µg/mL (≈ 0.0357 µM) | 0.05 µg/mL (≈ 0.137 µM) | 0.05 µg/mL (≈ 0.137 µM) | 0.2 µg/mL (≈ 0.549 µM) | 0.05 µg/mL (≈ 0.137 µM) | –
CN1CCN(c2c(F)c(N(C)C)c3c(=O)c(C(=O)O)cn(C4CC4)c3c2F)CC1 | > 25 µg/mL | > 25 µg/mL | > 25 µg/mL | > 492 µM | > 25 µg/mL | – | – | > 25 µg/mL | > 25 µg/mL | > 25 µg/mL | > 25 µg/mL | > 25 µg/mL | > 25 µg/mL | > 25 µg/mL | –
CNc1c(F)c(N2CCNCC2)c(F)c2c1c(=O)c(C(=O)O)cn2C1CC1 | 0.1 µg/mL (≈ 0.264 µM) | 0.025 µg/mL (≈ 0.0661 µM) | 0.1 µg/mL (≈ 0.264 µM) | 36.5 µM | 0.1 µg/mL (≈ 0.264 µM) | 1.5 mg/kg | 0.8 mg/kg | 0.8 µg/mL (≈ 2.11 µM) | 1.6 µg/mL (≈ 4.23 µM) | 0.2 µg/mL (≈ 0.529 µM) | 0.8 µg/mL (≈ 2.11 µM) | 0.8 µg/mL (≈ 2.11 µM) | 3.1 µg/mL (≈ 8.19 µM) | 1.6 µg/mL (≈ 4.23 µM) | –
O=C(O)c1cn(C2CC2)c2cc(N3CCNCC3)c(F)cc2c1=O [CIPROFLOXACIN] | – | 0.025 µg/mL (≈ 0.0754 µM) | – | – | 0.1 µg/mL (≈ 0.302 µM) | 1.2 mg/kg | 0.3 mg/kg | 0.1 µg/mL (≈ 0.302 µM) | 0.4 µg/mL (≈ 1.21 µM) | 0.2 µg/mL (≈ 0.604 µM) | 3.1 µg/mL (≈ 9.36 µM) | 1.6 µg/mL (≈ 4.83 µM) | 0.8 µg/mL (≈ 2.41 µM) | 0.8 µg/mL (≈ 2.41 µM) | –
CC1COc2c(N3CCN(C)CC3)c(F)c(N)c3c(=O)c(C(=O)O)cn1c23 (centres undefined) | 0.8 µg/mL (≈ 2.13 µM) | 0.1 µg/mL (≈ 0.266 µM) | 0.2 µg/mL (≈ 0.531 µM) | 69.1 µM | 0.4 µg/mL (≈ 1.06 µM) | 7.5 mg/kg | 4.6 mg/kg | 1.6 µg/mL (≈ 4.25 µM) | 0.8 µg/mL (≈ 2.13 µM) | 0.2 µg/mL (≈ 0.531 µM) | 0.8 µg/mL (≈ 2.13 µM) | 3.1 µg/mL (≈ 8.24 µM) | 3.1 µg/mL (≈ 8.24 µM) | 1.6 µg/mL (≈ 4.25 µM) | –
CCNCC1CCN(c2c(F)c(N)c3c(=O)c(C(=O)O)cn(C4CC4)c3c2F)C1 (centres undefined) | 0.05 µg/mL (≈ 0.123 µM) | 0.013 µg/mL (≈ 0.032 µM) | 0.05 µg/mL (≈ 0.123 µM) | 6.64 µM | 0.05 µg/mL (≈ 0.123 µM) | – | 2.4 mg/kg | 0.05 µg/mL (≈ 0.123 µM) | 0.4 µg/mL (≈ 0.984 µM) | 0.003 µg/mL (≈ 0.00738 µM) | 0.013 µg/mL (≈ 0.032 µM) | 0.003 µg/mL (≈ 0.00738 µM) | 0.013 µg/mL (≈ 0.032 µM) | 0.025 µg/mL (≈ 0.0615 µM) | 16
CC(=O)Nc1c(F)c(N2CCNCC2)c(F)c2c1c(=O)c(C(=O)O)cn2C1CC1 | > 25 µg/mL | > 25 µg/mL | > 25 µg/mL | > 246 µM | > 25 µg/mL | – | – | > 25 µg/mL | > 25 µg/mL | > 25 µg/mL | > 25 µg/mL | > 25 µg/mL | > 25 µg/mL | > 25 µg/mL | –
